AI-2 QS mod = modulators of Vibrio harveyi AI-2 quorum sensing system; Vibrio harveyi JMH597 AI-2 luminescence/OD600 ratio, 9 h; hits give low values; strain lacks LuxN and CqsS sensors; 0 = neutral-control median; activity change, % at 7.5 µM; 0.4% of 300,000 active; in the data active = activity change below about -75%, passing the limit was not always enough; inconclusive = no clear call, values can overlap the other calls;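 also: luminescence divided by OD600 gain over 9 h not by final OD600 alone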
KCNQ1 act = human KCNQ1 channel potentiation or activation. CHO-K1 KCNQ1, thallium flux FluxOR fluorescence; hits give high values. B-score at 10 µM. 0.35% of 310,000 active;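 active = fluorescence ratio B-score, a plate-corrected score, at least three library SD, with initial intensity B-score within 5 SD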
Target sequence (P51787 whole entry, looked up): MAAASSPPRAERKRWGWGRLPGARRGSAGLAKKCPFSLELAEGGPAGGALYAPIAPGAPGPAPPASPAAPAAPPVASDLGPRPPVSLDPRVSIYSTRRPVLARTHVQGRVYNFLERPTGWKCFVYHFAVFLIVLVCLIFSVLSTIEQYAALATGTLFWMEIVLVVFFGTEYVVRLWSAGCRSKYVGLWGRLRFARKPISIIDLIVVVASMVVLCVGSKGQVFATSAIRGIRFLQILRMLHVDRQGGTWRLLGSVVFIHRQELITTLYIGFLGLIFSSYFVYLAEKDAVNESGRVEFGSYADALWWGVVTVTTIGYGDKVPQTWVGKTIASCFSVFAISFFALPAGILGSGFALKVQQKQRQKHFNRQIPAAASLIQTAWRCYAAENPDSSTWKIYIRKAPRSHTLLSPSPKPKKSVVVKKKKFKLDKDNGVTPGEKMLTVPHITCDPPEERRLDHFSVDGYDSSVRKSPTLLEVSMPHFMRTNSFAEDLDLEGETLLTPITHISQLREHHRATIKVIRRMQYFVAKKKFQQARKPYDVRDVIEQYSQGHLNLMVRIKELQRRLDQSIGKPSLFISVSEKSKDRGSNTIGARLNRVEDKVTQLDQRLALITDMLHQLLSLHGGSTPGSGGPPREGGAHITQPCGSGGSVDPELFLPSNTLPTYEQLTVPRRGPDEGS
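System: CHO-K1 cells stably expressing KCNQ1 / Medium: assay buffer for compound exposure, DMSO matched across wells / Reagent: thallium- and potassium-containing depolarizing buffer / Compound: one concentration, matched DMSO / Incubation: 20 min compound pretreatment at room temperature / Measured by: kinetic FluxOR fluorescence, 10 s baseline plus 110 s post-stimulus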
KCC2 mod = KCC2 (human) Cl- transport modulation; Q9H2X9; 2.2% of 190,000 active; B-score of Tl+ flux slope (higher = more flux/activation; lower = inhibition) at 10 µM; KCC2 cells, thallium flux FluoZin-2 fluorescence; AID 1456;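 active = thallium flux slope and its plate-corrected score both differing from the plate sample mean at a set confidence after two filtering rounds, in either direction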;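 also: slope of fluorescence scaled to starting intensity during 10 to 20 s after thallium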
KCNQ1 inh = human KCNQ1 channel inhibition. 1.3% of 310,000 active. B-score at 10 µM. P51787. AID 2642. CHO-K1 KCNQ1, FluxOR thallium flux fluorescence; hits give high values;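 active = compounds whose thallium flux B-score, printed positive for inhibition, exceeds three library SD while starting fluorescence stays within three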;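 also: channel opened by potassium depolarization with thallium stimulus after 20 min compound exposure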
hERG rescue = shields human hERG channel from block by proarrhythmic agents. Q12809. CHO-hERG, FluxOR thallium flux, dofetilide IC70 present. activation (rescue from dofetilide block), less the hit threshold, % at 10 µM. 0.51% of 310,000 active;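 active = activation above the mean of controls blocked by dofetilide plus 5 SD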;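 also: thallium influx through hERG after potassium depolarization seen as dye fluorescence rise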
SUMO Mot1 rescue = SUMOylation pathway inhibition by Mot1-301 growth rescue. S. cerevisiae Mot1-301 growth rescue, ATP luminescence, 38.5C; percent above DMSO median, 100 means doubled. growth rescue, % at 18.8 µM. 1% of 320,000 active. AID 2716;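 active = every valid replicate shows activation above 250% relative to neutral control wells; inactive = the rest, any valid replicate at or below 250%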;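 also: OY570 slx delta 5 strain wells were the positive control but not used for scaling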
KCC2 sec1 = confirmation of human KCC2 transport modulators | normalised thallium flux (F/F0 slope) at 10 µM | shares compounds with KCC2 mod | HEK293-KCC2, thallium flux, FluoZin2 fluorescence; hits give high values | AID 1713 | 15% of 3,700 active;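 active = thallium flux slope above the same plate's solvent-only control mean plus 3 SD; inconclusive = the two replicate wells disagree; inactive = no significant difference from solvent-only control wells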
KCC2 bumet counter = thallium flux persisting under bumetanide in KCC2 cells, counter-screen secondary assay; shares compounds with KCC2 mod; HEK293-KCC2 + bumetanide/ouabain, thallium flux FluoZin2; hits give high values; normalized thallium flux at 10 µM; 49% of 3,700 active;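 active = thallium entry rate above the same plate's blocked-transporter control wells by more than 3 SD; inconclusive = the two repeat wells disagree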;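 also: raw slope of fluorescence over initial fluorescence between 10 and 20 s after thallium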
KCC2 secondary2 = KCC2 (human) modulation, second secondary assay; normalized thallium flux at 10 µM; 23% of 3,700 active; HEK293-KCC2, thallium flux FluoZin2 fluorescence; actives lie on both sides; F/F0 rise rate, 10–20 s post-thallium; shares compounds with KCC2 mod;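 active = thallium flux slope more than 3 SD above or below the plate's solvent-only control mean, mostly below; inconclusive = the two repeat wells disagreed; inactive = no significant shift from solvent-only controls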;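 also: raw slope with 0.1% DMSO as baseline and bumetanide as block control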
HEK counter1 = counter-screen for KCC2 modulators: effect in parental HEK293 cells. shares compounds with KCC2 mod. thallium flux FluoZin2, ouabain; baseline-ratio fluorescence slope, 10–20 s after thallium. thallium flux rate (normalised fluorescence) at 10 µM. 46% of 3,700 active. AID 1716;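 active = thallium flux rate significantly above the same plate's solvent-only control wells, beyond their mean plus 3 SD; inconclusive = the two replicate wells gave conflicting results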
KCC2 ouabain = modulates human KCC2 on retest with ouabain; shares compounds with KCC2 mod; raw Tl+ flux slope (below DMSO = inhibition, above = activation) at 10 µM; HEK293-KCC2, thallium flux FluoZin2 fluorescence; bidirectional: low = inhibitor, high = activator; 48% of 3,700 active;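 active = thallium flux slope beyond 3 SD from same-plate DMSO control mean in most replicates, usually higher, sometimes lower; inconclusive = repeat tests gave conflicting results; inactive = no significant difference from controls in most replicates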;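 also: slope of initial-normalized fluorescence between seconds 10 and 20 after thallium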
HEK293 Tl flux2 = counter-screen for KCC2 modulators: effect in parental HEK293 cells | 33% of 3,700 active | thallium flux FluoZin-2 fluorescence slope | thallium flux slope at 10 µM | AID 1718 | shares compounds with KCC2 mod;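 active = thallium flux slope above the same plate's solvent-control mean plus 3 SD in both duplicate wells; inconclusive = duplicate wells that disagreed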;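 also: run without ouabain in cells lacking the KCC2 cotransporter; slope of fluorescence scaled to its starting value between 10 and 20 s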
Starred values were filed as active, the others as inactive; i = inactive; ? = inconclusive; · = no result shown. Rows were chosen to be rich in hits. Some 4.2% of all compounds tested hit in one or more screens of this group.

SMILES	AI-2 QS mod	KCNQ1 act	KCC2 mod	KCNQ1 inh	hERG rescue	SUMO Mot1 rescue	KCC2 sec1	KCC2 bumet counter	KCC2 secondary2	HEK counter1	KCC2 ouabain	HEK293 Tl flux2
CCCCCCCN1C(Nc2ccccc2)=NC[C@@H]1C	·	·	·	·	·	-27	·	·	·	·	·	·
O=C(NC(=S)Nc1ccccc1)c1cncc(C#Cc2ccccc2)c1	17	i	24*	i	5.8*	-23	?	0.023*	0.029	0.01*	0.039*	?
Cc1cc(C)cc(NC(=O)CSc2nc(N)c(NC(=O)c3cccs3)c(=O)[nH]2)c1	26	i	0.18	i	-5	13	·	·	·	·	·	·
CC1CC(=O)Nc2ccccc2N1S(=O)(=O)c1cccc(Cl)c1 (configuration not stated)	21	i	0.067	i	-12	0	·	·	·	·	·	·
S=c1[nH]nc(-c2cccs2)n1/N=C/c1c(Cl)cccc1Cl	12	37*	34*	i	32*	-24	0.019	0.042*	0.03	0.022*	0.029*	0.019*
CCCC(C(=O)Nc1ccc2c(C)cc(=O)oc2c1)c1ccccc1 (configuration not stated)	32	i	·	i	-8	82	·	·	·	·	·	·
CCN1C(=O)[C@H]2[C@@H](c3ccc(-c4ccc(C(C)=O)cc4)c(OC)c3)N[C@@](Cc3ccccc3)(C(=O)OC)[C@H]2C1=O	31	i	·	i	-2	33	·	·	·	·	·	·
O=C(OCCCc1ccncc1)c1ccc(S(=O)(=O)N2CCOCC2)cc1	1	i	·	i	-5	-1	0.0095	0.018*	0.034	0.011*	0.022	0.011*
CC(C)CCNC(=S)Nc1ccc([N+](=O)[O-])cc1	-1	i	-2.4	i	-39	-7	·	·	·	·	·	·
CNc1nc(-c2ccc3c(c2)CCN3C(=O)c2ccccc2F)cs1	28	i	-4.3*	i	-18	·	0.009	0.0065	0.035	0.0036	0.019	0.011
O=C(Cc1ccccc1)N/N=C/c1ccc([N+](=O)[O-])s1	1	i	·	i	-7	-8	0.0078	?	0.031	?	0.02	?
CC(=O)c1ccc(NC(=O)COC(=O)/C=C/c2cccs2)cc1	·	·	·	·	·	49	·	·	·	·	·	·
O=C(NCCSCc1ccccc1)c1cc(S(=O)(=O)N2CCOCC2)ccc1F	22	i	-3.8*	i	-13	-17	0.0063	0.0051	0.026*	0.0076	?	0.011
CCOc1ccc(NC(=S)NC(=O)c2c(Cl)c(C)nn2C)c([N+](=O)[O-])c1	5	i	9.4*	i	-7	10	0.011	0.017*	0.034	?	?	0.012
O=C(c1ccccc1)N1N=C(c2ccccc2)CC1(O)C(F)(F)F (configuration not stated)	8	i	·	i	-8	-8	·	·	·	·	·	·
N#Cc1c(SCC(=O)O)nc(N2CCCCC2)c2c1CCCC2	23	i	-3.2*	i	-4	41	0.012	0.0062	0.033	0.0064	0.02	0.011
CCCc1nc2ccccc2c(=O)n1N	34	i	12*	i	-7	-3	0.011	0.007	0.033	0.0084	0.019	0.012
Cc1ncoc1C(=O)N1CCCC(C(=O)c2ccc(-c3ccccc3)cc2)C1 (configuration not stated)	8	i	-3.3*	i	-15	15	?	0.0062	0.03	0.0065	0.021*	?
Cc1cccc(NC(=O)C2NC(=O)CC2c2ccccc2)c1C (configuration not stated)	0	i	·	i	-10	10	·	·	·	·	·	·
CCC(=O)c1ccc(N2CCN(C(=O)Cc3ccccc3)CC2)c(F)c1	31	i	-1.5	i	-4	10	·	·	·	·	·	·
Cc1ccsc1-c1n[nH]c(=S)n1CC(C)C	22	i	0.018	i	-5	-1	·	·	·	·	·	·
COc1ccc2c(c1)C(=O)[C@@H](O)[C@H](c1ccc(OC)c(Br)c1)O2	27	i	6*	i	-5	5	0.0084	0.014*	0.031	0.02*	?	0.011
Fc1ccc(-c2c[nH]c(=S)n2Cc2ccccc2)cc1	-9	i	2.5	i	-8	784	·	·	·	·	·	·
COc1ccccc1N1CCN(C(=S)NC(=O)/C=C/c2ccccc2)CC1	7	i	6.7*	i	-5	-5	0.0059	0.011*	0.034	0.014*	?	0.014*
Fc1ccc(-c2n[nH]c(=S)c3ccccc23)cc1	17	i	14*	i	-14	·	0.011	0.021*	0.034	0.016*	?	0.013*
COCC(=O)N1CCC(Oc2ccc(C(=O)NC(C)c3nc(C)sc3C)cc2)CC1 (configuration not stated)	9	i	·	i	-5	-3	·	·	·	·	·	·
CCCOc1ccc(CN(CCC#N)C(=S)NC(=O)c2ccccc2)cc1	13	14*	80*	i	59*	5	0.055*	0.11*	0.074*	0.1*	0.11*	0.055*
O=C1S/C(=C/c2ccc(N3CCOCC3)o2)C(=O)N1Cc1ccc(F)cc1	8	i	·	i	-12	-8	·	·	·	·	·	·
S=c1[nH]cnc2scc(-c3ccc(Br)cc3)c12	40	23*	48*	i	14*	4	0.055*	0.14*	?	?	0.094*	0.027*
CCCCCCn1c(-c2cccs2)n[nH]c1=S	8	i	46*	i	7.9*	7	0.0061	0.084*	0.068*	0.063*	0.067*	0.057*

Screening data from PubChem BioAssay.
